ChEMBL document CHEMBL1121938, “Hypocholesterolemic and antiaggregatory properties of 2-hydroxytetronic acid redox analogues an their relationship to clofibric acid” (1982)

Tests used:
Rattus norvegicus [1] = assay: Effect of compound was measured on serum total cholesterol in male Dawley rats at the dose of 0.4 mmol/kg (day+10).; type: functional, organism-based
In short: (§1)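 Serum total cholesterol was measured enzymatically on a bichromatic analyzer. Serum was separated after clotting on ice (2000g, 10 min), held at 4 °C and assayed within 48 h. Rats were male Sprague-Dawley on a high-cholesterol diet, n = 6, dosed orally twice daily for 14 days in 0.25% methylcellulose (1.0 mL/100 g). They were fasted 16-18 h before each bleed. Results are in mg/dL ± SD.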

Rattus norvegicus [2] = assay: Effect of compound was measured on serum total cholesterol in male Dawley rats at the dose of 0.4 mmol/kg (day+14).; type: functional, organism-based; in short: as §1
Rattus norvegicus [3] = assay: Effect of compound was measured on serum total triglycerides in male Dawley rats at the dose of 0.4 mmol/kg (day+4).; type: functional, organism-based
In short: (§2)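 Serum triglycerides were measured with an enzymatic triglyceride reagent on a bichromatic analyzer. Rats were male Sprague-Dawley (180-210 g) fed a high-cholesterol diet, n = 6 per group, dosed orally twice daily for 14 days in 0.25% methylcellulose or vehicle. They were fasted 16-18 h before blood collection on days -1, +4, +7, +10 (orbital plexus, light ether) and +14 (aorta). Analysis was repeated-measures ANOVA with Duncan's test.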

Rattus norvegicus [4] = assay: Effect of compound was measured on serum total cholesterol in male Dawley rats at the dose of 0.4 mmol/kg (day+7).; type: functional, organism-based; in short: as §1
Rattus norvegicus [5] = assay: Effect of compound was measured on serum alpha-lipoprotein in male Dawley rats at the dose of 0.4 mmol/kg (day+10).; type: functional, organism-based
In short: (§3)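 Male Sprague-Dawley rats (180-210 g) fed a high-cholesterol diet for 1 week before and throughout dosing. Groups of n = 6 were dosed orally twice daily for 14 days in 0.25% methylcellulose, with vehicle controls. Rats were fasted 16-18 h before orbital bleeds on days -1, +4, +7 and +10, and by aortic exsanguination on day +14. Serum α-lipoprotein cholesterol was measured by polyanionic precipitation, in mg/dL ± SD.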

[6] = Effect of compound was measured on serum heparin-MnCl2 precipated ipoprotein Dawley rats at 0.4 mmol/kg dose(day+10).; type: functional
In short: (§4)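 Cholesterol-fed male Sprague-Dawley rats, n = 6 per group, given compound or 0.25% methylcellulose orally twice daily for 14 days, and fasted 16-18 h before each bleed (days -1, +4, +7, +10, +14). Heparin-MnCl2 precipitable lipoprotein cholesterol was taken as serum total cholesterol minus α-lipoprotein cholesterol. It is reported as a ratio to α-LP cholesterol ± SD. Analysis was ANOVA with repeated measures and Duncan's test.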

Rattus norvegicus [7] = assay: Effect of compound was measured on serum total triglycerides in male Dawley rats at the dose of 0.4 mmol/kg (day+10).; type: functional, organism-based; in short: as §2
Rattus norvegicus [8] = assay: Effect of compound on liver TG levels in male Dawley rats at the dose of 0.4 mmol/kg; type: functional; design: unit: g/100 g wet liver
In short: (§5)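 Male Sprague-Dawley rats (180-210 g) were kept on a high-cholesterol diet for 1 week before and throughout treatment. Groups of n = 6 received drug in 0.25% methylcellulose orally twice daily for 14 days, or vehicle. After a 16-18 h fast, livers were excised at day +14 and homogenized in 0.1 M Tris-HCl pH 7.2 with 1.15% KCl. Lipids were extracted from 25% w/v homogenate and reported as g/100 g wet liver ± SD; groups compared by ANOVA and Duncan's test.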

[9] = Effect of compound was measured on serum heparin-MnCl2 precipated ipoprotein Dawley rats at 0.4 mmol/kg dose(day-1).; type: functional; in short: as §4
Rattus norvegicus [10] = assay: Effect of compound was measured on serum alpha-lipoprotein in male Dawley rats at the dose of 0.4 mmol/kg (day+4).; type: functional, organism-based; in short: as §3
[11] = Effect of compound was measured on serum heparin-MnCl2 precipated ipoprotein Dawley rats at 0.4 mmol/kg dose(day+7).; type: functional; in short: as §4
[12] = Effect of compound was measured on serum heparin-MnCl2 precipated ipoprotein Dawley rats at 0.4 mmol/kg dose(day+4).; type: functional; in short: as §4
[13] = Effect of compound on liver to body weight ratio in male Dawley rats at the dose of 0.4 mmol/kg; type: functional
In short: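 Male Sprague-Dawley rats (180-210 g) were kept on a cholesterol-rich diet and dosed orally twice daily for 14 days in 0.25% methylcellulose; vehicle controls received the same; n = 6 per group. After a 16-18 h fast, rats were exsanguinated at day +14. Livers were removed, rinsed in ice-cold buffer, blotted and weighed, and related to body weight. Data were analysed by repeated-measures ANOVA with Duncan's multiple range test.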

Rattus norvegicus [14] = assay: Effect of compound was measured on serum alpha-lipoprotein in male Dawley rats at the dose of 0.4 mmol/kg (day-1).; type: functional, organism-based; in short: as §3
Rattus norvegicus [15] = assay: Effect of compound was measured on serum total triglycerides in male Dawley rats at the dose of 0.4 mmol/kg (day-1).; type: functional, organism-based; in short: as §2
Rattus norvegicus [16] = assay: Effect of compound was measured on serum total triglycerides in male Dawley rats at the dose of 0.4 mmol/kg (day+7).; type: functional, organism-based; in short: as §2
Rattus norvegicus [17] = assay: Effect of compound was measured on serum alpha-lipoprotein in male Dawley rats at the dose of 0.4 mmol/kg (day+7).; type: functional, organism-based; in short: as §3
Rattus norvegicus [18] = assay: Effect of compound was measured on serum total cholesterol in male Dawley rats at the dose of 0.4 mmol/kg (day+4).; type: functional, organism-based; in short: as §1
Rattus norvegicus [19] = assay: Effect of compound was measured on serum total triglycerides in male Dawley rats at the dose of 0.4 mmol/kg (day+14).; type: functional, organism-based; in short: as §2
[20] = Effect of compound was measured on serum heparin-MnCl2 precipated ipoprotein Dawley rats at 0.4 mmol/kg dose(day+14).; type: functional; in short: as §4
Rattus norvegicus [21] = assay: Effect of compound was measured on serum alpha-lipoprotein in male Dawley rats at the dose of 0.4 mmol/kg (day14).; type: functional, organism-based; in short: as §3
Rattus norvegicus [22] = assay: Effect of compound on liver CH levels in male Dawley rats at the dose of 0.4 mmol/kg; type: functional; design: unit: g/100 g wet liver; in short: as §5
Rattus norvegicus [23] = assay: Effect of compound was measured on serum total cholesterol in male Dawley rats at the dose of 0.4 mmol/kg (day-1).; type: functional, organism-based; in short: as §1

Row | Structure (SMILES) | serum total cholesterol (Rattus norvegicus [1]) | serum total cholesterol (Rattus norvegicus [2]) | Serum total triglycerides (Rattus norvegicus [3]) | serum total cholesterol (Rattus norvegicus [4]) | alpha-lipoprotein cholesterol (Rattus norvegicus [5]) | Ratio [6] | Serum total triglycerides (Rattus norvegicus [7]) | Liver TG (Rattus norvegicus [8]) | Ratio [9] | alpha-lipoprotein cholesterol (Rattus norvegicus [10]) | Ratio [11] | Ratio [12] | Ratio [13] | alpha-lipoprotein cholesterol (Rattus norvegicus [14]) | Serum total triglycerides (Rattus norvegicus [15]) | Serum total triglycerides (Rattus norvegicus [16]) | alpha-lipoprotein cholesterol (Rattus norvegicus [17]) | serum total cholesterol (Rattus norvegicus [18]) | Serum total triglycerides (Rattus norvegicus [19]) | Ratio [20] | other results
1 | CCOC(=O)C(C)(C)Oc1ccc(Cl)cc1 [CLOFIBRATE] | 316 mg/dL | 302 mg/dL | 141 mg/dL | 209 mg/dL | 51.7 mg/dL | 4.89 | 196 mg/dL | 1.84 | 3.81 | 38.5 mg/dL | 3.12 | 2.54 | 6.2 | 44.4 mg/dL | 266 mg/dL | 169 mg/dL | 52.7 mg/dL | 127 mg/dL | 155 mg/dL | 4.76 | alpha-lipoprotein cholesterol (Rattus norvegicus [21]): 55 mg/dL; Liver CH levels (Rattus norvegicus [22]): 3.58; serum total cholesterol (Rattus norvegicus [23]): 202 mg/dL
2 | O=C1OC(c2ccc(Cl)cc2)C(=O)C1=O (stereo unspecified) | 356 mg/dL | 217 mg/dL | 198 mg/dL | 377 mg/dL | 29 mg/dL | 11.9 | 151 mg/dL | 3.76 | 5.76 | 32 mg/dL | 12.6 | 5.63 | 4 | 40.3 mg/dL | 268 mg/dL | 164 mg/dL | 30.5 mg/dL | 205 mg/dL | 105 mg/dL | 5.75 | alpha-lipoprotein cholesterol (Rattus norvegicus [21]): 34.2 mg/dL; Liver CH levels (Rattus norvegicus [22]): 4.9; serum total cholesterol (Rattus norvegicus [23]): 250 mg/dL
